Measurements published in ChEMBL document CHEMBL3259637, “Synthesis and antiproliferative effect of novel 4-thiazolidinone-, pyridine- and piperazine-based conjugates on human leukemic cells” (Eur J Med Chem, 2014).
Activity calls are given as the source filed them. The calls are words filed in the database; no cut-off is given here.

Assays:
K562 = test: Antiproliferative activity against human K562 cells after 48 to 72 hrs by trypan blue dye exclusion assay and MTT assay; assay type: functional, cell-based
[1] = Antiproliferative activity against human NALM6 cells after 48 to 72 hrs by trypan blue dye exclusion assay and MTT assay; assay type: functional, cell-based; conditions: NALM-6
Jurkat = test: Antiproliferative activity against human Jurkat cells after 48 to 72 hrs by trypan blue dye exclusion assay and MTT assay; assay type: functional, cell-based
[2] = Cell cycle arrest in human NALM6 cells assessed as accumulation at G2/M phase at 20 uM after 48 hrs by propidium iodide staining based flow cytometry; assay type: functional; conditions: NALM-6
How it was run: (§1)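 Nalm6 cells (about 0.75 × 10⁵ cells/ml) were treated at 5, 10 and 20 µM for 48 h, with a DMSO vehicle control. Cells were PBS-washed, treated with RNase (50 µg/ml), stained with propidium iodide and analysed by flow cytometry (488 nm excitation, 560/670 emission). At least 10,000 cells per sample; subG1, G1, S and G2/M fractions scored. Two independent experiments.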

NALM-6 = test: Induction of cell death in human NALM6 cells assessed as mitochondrial membrane potential depolarization after 48 hrs by JC1 staining based flow cytometry; assay type: functional
How it was run: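 Nalm6 cells were exposed to 5, 10 and 20 µM for 48 h, then loaded with JC-1 (0.5 µM) at 37°C for 30 min and PBS-washed. Flow cytometry used 488 nm excitation, reading emission at 530/630 and 580/610 nm on 10,000 cells. The ratio of red to green fluorescent cells was reported. 2,4-DNP was the positive control and DMSO the vehicle control.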

[3] = Cell cycle arrest in human NALM6 cells assessed as change in cell cycle distribution at 5 to 10 uM after 48 hrs by propidium iodide staining based flow cytometry; assay type: functional; conditions: NALM-6; how it was run: as §1
[4] = Cell cycle arrest in human NALM6 cells assessed as change in cell cycle distribution after 48 hrs by propidium iodide staining based flow cytometry; assay type: functional; conditions: NALM-6; how it was run: as §1
[5] = Cell cycle arrest in human NALM6 cells assessed as accumulation at subG1 phase at 20 uM after 48 hrs by propidium iodide staining based flow cytometry; assay type: functional; conditions: NALM-6; how it was run: as §1

COC(=O)c1ccc(C2SCC(=O)N2c2ccc(N3CCN(S(=O)(=O)c4ccc([N+](=O)[O-])cc4)CC3)cn2)c(OC)c1 (stereo not given)
IC50 (K562): 65.2 µM
IC50 [1]: > 100 µM
IC50 (Jurkat): 54 µM

COC(=O)c1ccc(C2SCC(=O)N2c2ccc(N3CCN(S(=O)(=O)c4ccc(OC)cc4)CC3)cn2)c(OC)c1 (stereo not given)
IC50 (K562): 54.5 µM
IC50 [1]: 29.4 µM
IC50 (Jurkat): 45.2 µM

COC(=O)c1ccc(C2SCC(=O)N2c2ccc(N3CCN(S(=O)(=O)c4cc(Cl)ccc4Cl)CC3)cn2)c(OC)c1 (stereo not given)
IC50 (K562): > 100 µM
IC50 [1]: 27.4 µM
IC50 (Jurkat): > 100 µM

CC(=O)O[C@H]1C(=O)[C@@]2(C)[C@H]([C@H](OC(=O)c3ccccc3)[C@]3(O)C[C@H](OC(=O)[C@H](O)[C@@H](NC(=O)c4ccccc4)c4ccccc4)C(C)=C1C3(C)C)[C@]1(OC(C)=O)CO[C@@H]1C[C@@H]2O [PACLITAXEL]
IC50 [1]: 0.0041 µM
IC50 (Jurkat): 0.0045 µM

COC(=O)c1ccc(C2SCC(=O)N2c2ccc(N3CCN(Cc4ccc(Cl)c(Cl)c4)CC3)cn2)c(OC)c1 (stereo not given)
IC50 (K562): > 100 µM
IC50 [1]: > 100 µM
IC50 (Jurkat): 61 µM

COC(=O)c1ccc(C2SCC(=O)N2c2ccc(N3CCN(Cc4cccc(C)c4)CC3)cn2)c(OC)c1 (stereo not given)
IC50 (K562): > 100 µM
IC50 [1]: 27.3 µM
IC50 (Jurkat): > 100 µM

COC(=O)c1ccc(C2SCC(=O)N2c2ccc(N3CCN(S(=O)(=O)c4c(C)cc(C)cc4C)CC3)cn2)c(OC)c1 (stereo not given)
IC50 (K562): 53.5 µM
IC50 [1]: > 100 µM
IC50 (Jurkat): > 100 µM

COC(=O)c1ccc(C2SCC(=O)N2c2ccc(N3CCN(Cc4cc(OC)c(OC)c(OC)c4)CC3)cn2)c(OC)c1 (stereo not given)
IC50 (K562): > 100 µM
IC50 [1]: > 100 µM
IC50 (Jurkat): 41 µM

COC(=O)c1ccc(C2SCC(=O)N2c2ccc(N3CCN(S(=O)(=O)c4ccc(F)cc4)CC3)cn2)c(OC)c1 (stereo not given)
IC50 (K562): > 100 µM
IC50 [1]: > 100 µM
IC50 (Jurkat): 78.3 µM

COC(=O)c1ccc(C2SCC(=O)N2c2ccc(N3CCN(S(=O)(=O)c4ccccc4)CC3)cn2)c(OC)c1 (stereo not given)
IC50 (K562): 65.6 µM
IC50 [1]: 48.4 µM
IC50 (Jurkat): 52.9 µM

COC(=O)c1ccc(C2SCC(=O)N2c2ccc(N3CCN(Cc4cccc([N+](=O)[O-])c4)CC3)cn2)c(OC)c1 (stereo not given)
IC50 (K562): 68.7 µM
IC50 [1]: > 100 µM
IC50 (Jurkat): 37.4 µM

COC(=O)c1ccc(C2SCC(=O)N2c2ccc(N3CCNCC3)cn2)c(OC)c1 (stereo not given)
Activity [2]: Active
Activity (NALM-6): Dose-dependent effect
Activity [3]: Active
IC50 (K562): 15.2 µM
Activity [4]: Dose-dependent effect
IC50 [1]: 9.71 µM
IC50 (Jurkat): 19.3 µM
Activity [5]: Active
